High-throughput results: PubChem BioAssay, several laboratories
Sampled rows, rich in hits. Any-hit rate of the full collection: about 4.1%.
FLuc act counter – affects firefly luciferase, flagging false hits in luciferase stimulation screens; P08659; ATPlite luciferase biochemical, luminescence, 10 min; 0 = ATP-free wells, 1 = DMSO control; activation factor at 10 µM; 200,000 tested, under 10 active;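 active = luciferase activation factor, scaled between plate controls, of at least 2 with compound at 10 µM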
Target sequence (P08659 whole entry, looked up): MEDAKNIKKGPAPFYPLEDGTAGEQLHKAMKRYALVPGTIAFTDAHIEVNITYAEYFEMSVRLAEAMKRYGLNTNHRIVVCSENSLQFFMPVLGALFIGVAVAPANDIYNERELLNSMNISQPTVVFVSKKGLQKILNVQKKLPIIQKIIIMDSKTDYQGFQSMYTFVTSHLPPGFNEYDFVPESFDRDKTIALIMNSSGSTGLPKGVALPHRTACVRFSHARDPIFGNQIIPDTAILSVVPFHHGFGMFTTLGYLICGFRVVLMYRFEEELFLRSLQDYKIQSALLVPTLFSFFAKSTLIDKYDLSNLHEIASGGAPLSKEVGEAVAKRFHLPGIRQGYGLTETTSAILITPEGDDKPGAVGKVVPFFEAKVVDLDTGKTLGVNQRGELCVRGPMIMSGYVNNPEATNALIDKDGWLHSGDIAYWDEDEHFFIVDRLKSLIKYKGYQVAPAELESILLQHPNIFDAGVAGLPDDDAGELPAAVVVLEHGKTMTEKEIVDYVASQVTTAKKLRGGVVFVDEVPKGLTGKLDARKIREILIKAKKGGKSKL
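Material: Luciferase/luciferin reagent mix; Doses: test compounds dosed from 2 mM stocks in 100% DMSO; Schedule: 10 min incubation after luciferase reagent addition, room temperature; Measured by: luminescence from luciferase reaction; Read-out: luminescence gain marking luciferase activators.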
STAT1 activator – activators of IFN-gamma induced STAT1 signaling. NIH 3T3 STAT1-luciferase reporter, luminescence; 100% = IFN-gamma alone, no compound. activation (% of control), % at 5.5 µM. 200,000 compounds, 2.6% hits;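 active = activation above the screen-wide mean activation plus 3 SD, cut at about 130% in these data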;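 note: raw ratio to IFN-gamma control signal so 100% means no change and 0% no light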
NF-kB expr up – raises NF-kB expression in human neuronal cells; NF-kB reporter expression; active compounds read high; fold change at 12.5 µM; 190,000 compounds, 1.6% hits; AID 1239; in the data active = fold change above about 3.3
APP 5'UTR act – APP 5'UTR luciferase reporter activation. activation, % at 2 µM. AID 1276. 190,000 compounds, 1% hits. SH-SY5Y APP 5'UTR luciferase reporter, luminescence; zero percent = DMSO vehicle wells;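 active = activation above a set limit, based on mean plus 3 SD of controls, cut at about 140% in these data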
FLuc inh counter – counter-screen for luciferase assay inhibitors: firefly luciferase inhibition; AID 1006; ATPLite firefly luciferase biochemical luminescence, 10 min; P08659; inhibition, % at 10 µM; 200,000 compounds, 1.5% hits;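 active = inhibition above about 50% when tested at 10 µM, limit read from the data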
Active calls of the source: *; · = no result given.

SMILES	FLuc act counter	STAT1 activator	NF-kB expr up	APP 5'UTR act	FLuc inh counter
CCOc1ccc(CCNC(=O)C(O)c2ccccc2)cc1 (stereo not drawn)	1	110	1.2	4	-2
COC(=O)CC1=C(C(=O)OC)C(c2cccs2)C(C#N)=C(N)O1 (stereo not drawn)	1	86	1.1	14	-3
CC(C)(C)c1ccc(C(=O)Nc2ccc(CC(=O)O)cc2)o1	0.5	50	0.38	·	51*
O=c1nc(Nc2ccc(OCc3ccccc3)cc2)sc2ncccc12	1.1	124	1.7	-14	-6
COC(=O)c1cn(NC(=O)c2cc([N+](=O)[O-])ccc2F)c(=O)c2ccccc12	1	139*	0.85	-23	-2
Cc1ccc(CSc2nnc(-c3ccncc3)n2C)cc1	1.1	95	1.1	10	-10
CCOC(=O)N/N=C/c1c[nH]c2ccccc12	1	95	·	-8	2
N#Cc1c(/N=C/c2cccs2)sc2c1CCC2	0.4	140*	1.2	46	62*
O=C(Nc1cccc(-c2nc3cc(Cl)ccc3o2)c1)C1CCCO1 (stereo not drawn)	1	130*	3.4*	·	3
CC(C)c1nnc(NC(=O)c2cccs2)s1	0.9	129*	2.7	·	11
CNc1ncc(C(=O)c2ccccc2)s1	1	114	1.8	26	-1
COc1ccc2cc3c(N)c(C(=O)NCc4ccco4)sc3nc2c1	0.9	137*	1.1	51	14
Cc1nn(C(=O)c2cc3sccc3[nH]2)c(C)c1C	0.9	138*	2.8	38	14
Cc1ccnc(NC(=O)Nc2ccc3c(c2)OCO3)c1	0.4	146*	4.9*	144*	58*
O=C(N/N=C/c1ccccc1)NC1CCCCC1	0.9	114	1.5	22	6
Cc1c(NC(=O)c2ccc(-c3cccc([N+](=O)[O-])c3)o2)c(=O)n(-c2ccccc2)n1C	1	97	1.5	-8	-3
CCCCn1c(/C=N/Nc2nc3ccccc3[nH]2)nc2ccccc21	0.9	112	0.77	-88	8
Fc1cccc2sc(Nc3nc4c(F)cccc4s3)nc12	1	104	1	39	1
Nc1nnc(SCC(=O)c2ccco2)s1	1	98	1.2	5	-2
C/C(=N\Nc1nc(-c2ccccc2)cs1)c1cccs1	0.7	145*	0.64	116	31
CCCCN(C(=O)/C=C/c1ccco1)c1c(N)n(Cc2ccccc2)c(=O)[nH]c1=O	1	100	1.1	-10	-4
Cc1cc(C(=O)COC(=O)c2ccc3c(c2)OCO3)c(C)n1CC1CCCO1 (stereo not drawn)	0.3	92	1.1	104	67*
COc1ccc2c(c1)sc1nc(-c3ccccc3)cn12	0	34	0.63	-87	97*
COc1ccc(-c2csc(Nc3ccc(C)cn3)n2)cc1	0.9	139*	·	77	7
Cc1c(-c2ccccc2)oc2c(C(=O)N3CCN(c4ccc([N+](=O)[O-])cc4)CC3)cccc2c1=O	1	100	0.48	-1	-4
SMILES	FLuc act counter	STAT1 activator	NF-kB expr up	APP 5'UTR act	FLuc inh counter
Cc1ccc(C)c(/C(O)=C2\C(=O)C(=O)N(CCCn3ccnc3)C2c2cccnc2)c1 (stereo not drawn)	1	103	1.2	-7	-5
Cc1ccc(NC(=O)Nc2cccs2)nc1	0.8	126	1.9	35	16
CC(C)c1nnc(NC(=O)c2ccc(N3C(=O)CCC3=O)cc2)s1	1	136*	1.9	5	0
Cn1ccnc1C1CCCCN1Cc1nc(-c2ccc3c(c2)OCO3)no1 (stereo not drawn)	1.1	107	1.4	10	-6
CCOC(=O)N/N=C/c1c(C)nn(-c2ccccc2Cl)c1Cl	0.6	125	1.9	55	43
COc1ccccc1C(=O)Nc1ccc(C(=O)O)cc1	1	102	1.4	19	-4
Cc1cccc(NC(=S)NNC(=O)c2csc3c2CCCC3)c1	0.4	115	1.9	92	57*
COC(=O)Cc1ccc(NC(=S)N2CCCCC2C)cc1 (stereo not drawn)	0.2	94	1.3	5	83*
COc1ccccc1CNCc1cccc(Oc2ccccc2)c1	1	98	1.1	16	-3
CCOC(=O)Nc1nc(-c2ccccc2)c(C(=O)c2ccc(Cl)cc2)s1	1	108	3.9*	-94	-4
COc1ccccc1C(=O)NCc1ccc2c(c1)OCO2	1	106	1.3	27	-1
CN1OCC(S(=O)(=O)c2ccccc2)C1c1ccccc1 (stereo not drawn)	1	95	0.96	5	1
COc1ccccc1-c1cc(C(=O)NCc2ccco2)no1	0.9	114	1.4	3	11
Cc1ccc(NC(=O)c2cc(-c3cccc(O)c3)on2)cc1C	1	106	2.8	31	3
CCOC(=O)C1(Cc2cccc(OC)c2)CCCN(C(=O)c2cc(C)[nH]n2)C1 (stereo not drawn)	1	140*	2.5	34	-2
Cc1c(C(=O)Oc2ccc(-c3cnc4ccccc4n3)cc2)cccc1[N+](=O)[O-]	1	110	1.7	73	-3
CCCNC(=O)c1oc2ccc3c(c2c1C)C(=O)CC(C)(C)O3	0.2	145*	5.1*	190*	76*
c1ccc(OCc2nc3ccccc3[nH]2)cc1	0.7	129*	2.4	101	34
CCCC(C)NC(=O)CSc1nc2ccc(C)cc2[nH]1 (stereo not drawn)	1.1	93	0.95	5	-7
CC(C)(C)c1ccc(C(=O)NC(=S)Nc2nc3c(s2)CCCC3)cc1	0.8	108	0.32	37	20
CC(C)COC(=O)c1ccc(NC(=O)C2C3CCC(C3)C2C(=O)O)cc1 (stereo not drawn)	1	143*	0.93	65	0
CN(C)C(=S)N=Nc1[nH]c2ccccc2c1O	0.9	176*	0.26	-12	13
CN(CCOC(=O)c1ccc2c(c1)OCCO2)Cc1ccccc1	0.9	103	0.99	4	5
CSc1ccc(/C=C/C(=O)NC(=O)c2ccccc2O)cc1	0.1	96	3.7*	89	86*
Cc1ccnc(NC(=S)NC(=O)/C=C/c2ccco2)c1	0.6	144*	2.4	86	39
SMILES	FLuc act counter	STAT1 activator	NF-kB expr up	APP 5'UTR act	FLuc inh counter
CCOC(=O)c1sc(-c2ccc(Br)cc2)cc1N	0.9	137*	2.5	77	13
O=C(COC(=O)c1ccccc1Nc1cccc(C(F)(F)F)c1)NCc1ccco1	1	84	1.3	4	-4
Cc1ccc(CSc2nc3ccncc3n2CC(=O)Nc2cc(C)cc(C)c2)cc1	0.5	98	1.3	49	50*
COc1cc(/C=N/NC(=O)c2cc(-c3c(C)nn(-c4ccccc4)c3C)n[nH]2)ccc1O	0.9	209*	0.73	-6	13
c1ccc(-c2nnc3ccc(N4CCC5(CC4)OCCO5)nn23)cc1	1.1	109	3.6*	10	-6
CCOC(=O)CC1C(=O)NCCN1C1CCCC1 (stereo not drawn)	1.1	94	1.1	-17	-7
O=C(O)c1cn(Cc2cccnc2)c(=O)c2ccccc12	1.1	91	0.98	9	-5
CCCCC(CC)c1nnc(NC(=O)c2cccs2)s1 (stereo not drawn)	1	96	1.3	9	-4
Cc1cccc2c1N(CCOc1ccccc1Cl)C(=O)C2=O	1	105	3.7*	-8	1
